Screening data from PubChem BioAssay.
SUMO1-SIM PPI: SUMO1-SIM interaction modulation. SUMO1 binding to a labelled peptide, TR-FRET, 1 h. inhibition, % at 20 µM. 0.33% of 360,000 active. AID 602429; in the data active = inhibition above about 37%
Target sequence (P63165 whole entry, looked up): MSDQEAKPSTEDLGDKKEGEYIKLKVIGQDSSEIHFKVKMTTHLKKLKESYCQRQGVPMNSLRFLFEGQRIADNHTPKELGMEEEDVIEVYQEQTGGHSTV
LMPTP block: LMPTP (human) inhibition. P24666. inhibition, % at 20 µM. 0.22% of 360,000 active. recombinant LMPTP-A, OMFP fluorogenic substrate, fluorescence intensity;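 active = compounds that cut the enzyme signal by at least half of the control window in the single-dose screen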
Target sequence (P24666 whole entry, looked up): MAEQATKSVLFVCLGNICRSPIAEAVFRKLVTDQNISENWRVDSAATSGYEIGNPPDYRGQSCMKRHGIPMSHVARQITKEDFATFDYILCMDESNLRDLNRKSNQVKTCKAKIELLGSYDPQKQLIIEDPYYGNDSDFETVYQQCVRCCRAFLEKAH
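Test system: LMPTP-A phosphatase enzyme. Amount: LMPTP-A at 0.625 nM final in the reaction. Reagent: OMFP substrate, 400 µM final. Times: 50 min at room temperature. Signal: endpoint fluorescence intensity from OMFP dephosphorylation. Read-out basis: % inhibition. Benchmarks: no-enzyme and uninhibited controls.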
STEP block: inhibitors of human striatal-enriched phosphatase STEP | inhibition, % at 20 µM | recombinant STEP, OMFP fluorogenic substrate, fluorescence | 0.25% of 360,000 active;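 active = inhibition at 20 µM, scaled per plate between control wells, above about 37%, limit read from the data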
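Test system: STEP tyrosine phosphatase / Reagent: OMFP at 25 µM / Doses: 20 µM, 1% DMSO / Read-out: percent inhibition scaled to no-enzyme and uninhibited-enzyme controls, plate-pattern corrected / Detection: FITC-channel fluorescence of OMFP product / Medium: Bis-Tris buffer pH 6.0, 2.5 mM DTT, 0.005% Tween 20 / Schedule: 20 min at room temperature, dark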
GRK2 aptamer HTS: blocks RNA aptamer binding to human GRK2. inhibition of aptamer binding, % at 10 µM. 0.59% of 330,000 active. P25098. bead flow cytometry, FAM-aptamer displacement from GRK2. AID 488847;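 active = inhibition of aptamer binding above 40%, roughly 3 SD of noise, on plates passing a quality check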;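 note: median bead fluorescence of bound FAM aptamer so fluorescent compounds give negative values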
DNMT1 block: DNMT1 (human) enzyme inhibition; P26358; DNMT1 molecular beacon, Hinp1I cleavage, fluorescence; inhibition (reported as % activation of signal), % at 10 µM; 0.83% of 360,000 active; in the data active = inhibition above about 50%
Scp-1 inhibitor: inhibitors of human Scp-1 phosphatase | Q9GZU7 | Recombinant Scp1, phosphopeptide, malachite green phosphate absorbance | inhibition, % at 20 µM | 0.88% of 340,000 active | AID 493091;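 active = inhibition above about 50% at 20 µM, limit read from the data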
Target sequence (Q9GZU7 76-261 limits assumed): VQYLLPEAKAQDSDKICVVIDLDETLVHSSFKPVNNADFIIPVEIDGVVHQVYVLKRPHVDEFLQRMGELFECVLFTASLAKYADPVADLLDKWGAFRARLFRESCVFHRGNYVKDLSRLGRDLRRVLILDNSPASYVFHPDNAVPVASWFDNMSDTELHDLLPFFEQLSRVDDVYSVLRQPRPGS
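System: truncated SCP-1 phosphatase (76-261aa); medium: Tris acetate buffer pH 5.5 with MgCl2 and Tween-20; incubation: 45 min room-temperature reaction, 5 min colour, 30 min stabiliser; compound: single 20 µM dose, 1% DMSO; reagent: Phosphorylated 17-residue peptide substrate; read-out: % inhibition at 20 µM; technique: colorimetric free-phosphate detection, absorbance 630 nm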
DNMT1 confirm: confirmation of human DNMT1 inhibitors. shares compounds with DNMT1 block. DNMT1 molecular beacon HinP1I cleavage, fluorescence. inhibition, % at 10 µM. 8% of 2,300 active;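 active = average inhibition of at least 30% in the single-concentration confirmation test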
DNMT1 interf: beacon fluorescence artifact counter-screen; shares compounds with DNMT1 block; DNMT1 molecular beacon spectral interference counterscreen, fluorescence 485/520; activation (fluorescence interference), % at 10 µM; 1% of 2,300 active;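 active = activation of at least 30% at 10 µM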;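 note: DNMT1 catalytic domain with a HinP1I cleavage step and a FAM/dabcyl DNA beacon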
Hits are given with their value; i = inactive; nt = no result shown. Rows were chosen to be rich in hits. Some 2.2% of all compounds tested hit in one or more screens of this group.

SMILES	SUMO1-SIM PPI	LMPTP block	STEP block	GRK2 aptamer HTS	DNMT1 block	Scp-1 inhibitor	DNMT1 confirm	DNMT1 interf
CCCCCCCCN1C(=O)[C@H](CC(=O)NCCC(C)C)C[C@@]2(C(=O)OC)CCCCC=C12	i	i	nt	nt	nt	nt	nt	nt
COc1ccccc1NC(=S)N=Nc1c(O)[nH]c2ccc(Br)cc12	i	i	i	i	89	i	i	i
COC(=O)C1=CO[C@@H](OC2OC(CO)C(O)C(O)C2O)[C@@H]2[C@@H](C)[C@@H](O)C[C@H]12 (stereo partly drawn)	i	i	i	i	i	i	nt	nt
Cc1cc(C)c2[nH]c(=O)c(CN(Cc3cccnc3)C(=S)NCCCN(C)C)cc2c1	i	i	i	i	i	i	nt	nt
Cc1ccc([N+](=O)[O-])cc1-c1ccc(/C=N/NC(=O)c2cc3c(ccc4ccccc43)o2)o1	i	i	i	i	i	i	nt	nt
C=C1C2=C(C(=O)N1OC)[C@@H](O)[C@@](C)(O)[C@@H](CCCCC)O2	i	i	i	nt	i	nt	nt	nt
O=C(CN1CCN(c2ccccc2)CC1)NC(=O)NCc1ccco1	i	i	i	i	i	i	nt	nt
CC1(C)C[C@H]2C3=CCC4[C@@]5(C)CC[C@H](O)[C@](C)(CO)C5CC[C@@]4(C)[C@]3(C)CC[C@@]2(C)[C@H](O)[C@@H]1O (stereo partly drawn)	i	i	i	i	i	i	nt	nt
CN(C(=O)COC(=O)c1ccccc1Cc1ccccc1)c1c(N)n(Cc2ccccc2)c(=O)[nH]c1=O	i	i	i	i	88.7	i	i	i
COc1cccc2cc(-c3cc(=O)oc4cc(C)c(OCC(C)=O)cc34)oc12	i	i	i	i	63	i	i	i
COc1cc(OC)c2ccc(=O)oc2c1C(CC(=O)N1CCCC1)c1ccc2c(c1)OCO2 (stereo not drawn)	i	i	i	i	72	i	i	i
CSc1nsc(/C=C/Nc2ccc(C(=O)O)cc2)c1C#N	i	i	i	i	66	i	i	i
COc1ccc(CCCC(=O)Nc2cc(C)ccc2OC)cc1	i	i	i	i	i	i	nt	nt
CC1(C(=O)Nc2ccc3nc[nH]c3c2)CCN1C(=O)C1(c2ccccc2)CC1 (stereo not drawn)	i	i	i	nt	101	nt	i	i
O=C(O)c1ccc(CNC(=O)C2CCN(S(=O)(=O)c3cccs3)CC2)cc1	i	i	i	nt	i	nt	nt	nt
Cc1cccc(C)c1-n1nnnc1C(c1cc2ccccc2o1)N1CCN(C/C=C/c2ccccc2)CC1 (stereo not drawn)	i	i	i	nt	63	nt	i	i
C/C(=N\OCc1ccc(C#N)cc1)c1cc2ccccc2o1	i	i	i	i	i	i	nt	nt
COc1ccc(NC(=O)CNS(=O)(=O)c2ccc(Cl)cc2)cc1	i	i	i	i	i	i	nt	nt
CCc1nc2ccc(C(=O)NCCCn3ccnc3)cn2c1N(CC)C(=O)NCCc1ccccc1	i	i	i	nt	i	nt	nt	nt
Cc1cccc(Nc2ccccc2C(=O)OCC(=O)NCc2ccco2)c1C	i	i	i	i	i	i	nt	nt
CC(=O)OCCn1c2nc(=O)[nH]c(=O)c-2nc2cc(C)c(C)cc21	i	i	i	i	192	i	140	134
Cn1ccsc1=NC(=O)c1ccc([N+](=O)[O-])o1	i	i	i	i	59.4	65.0	i	i
NC(=O)CC(NC(=O)Cc1ccc(Br)cc1)c1ccc(NCCc2ccc(Cl)cc2)c([N+](=O)[O-])c1 (stereo not drawn)	i	i	i	nt	58	i	i	i
COc1ccc(C(C)=O)cc1CN1C(=O)NC2(CCCCCCC2)C1=O	i	i	i	i	i	i	nt	nt
COC(=O)N1CCCCC1c1cc(C(=O)Nc2cccc3c2CCCC3)no1 (stereo not drawn)	i	i	i	nt	i	nt	nt	nt
SMILES	SUMO1-SIM PPI	LMPTP block	STEP block	GRK2 aptamer HTS	DNMT1 block	Scp-1 inhibitor	DNMT1 confirm	DNMT1 interf
CCC(C)C(CO)NCCCn1cnc2c(OCc3ccccc3)ncnc21 (stereo not drawn)	i	i	i	nt	i	nt	nt	nt
COc1ccc(/C=C2\SC(=S)N(CCCC(=O)Nc3ccc(O)cc3)C2=O)cc1	i	i	i	i	i	i	nt	nt
NC(=O)CC[C@H](NC(=O)c1ccc(F)cc1)C(=O)OCC(=O)NCc1ccc(F)cc1	i	i	i	i	52	i	i	i
CC(C)Cn1c(N)c(C(=O)NCCN2CCOCC2)c2nc3ccccc3nc21	i	i	i	i	i	i	nt	nt
COc1cccc(C(NC(C)=O)c2nc(-c3cccc(O)c3)cs2)c1 (stereo not drawn)	i	i	i	nt	i	nt	nt	nt
COc1ccc(C(C)(C)C)cc1NC(=O)c1ccc2c(c1)SC1=NS(=O)(=O)CCN12	i	i	i	i	69	i	i	i
O=c1[nH][nH]c2c1[C@H](C1CCCC1)O[C@H](CCc1ccccc1)C2	i	i	nt	nt	nt	nt	nt	nt
CCN(C(=O)c1cc2c(=O)[nH]c3ccc(C)cc3c2s1)c1ccccc1F	i	i	i	i	63	i	i	i
O=C(NCc1ccccc1)C(c1ccccc1)n1c(-c2ccccn2)nc2ccccc21 (stereo not drawn)	i	i	nt	nt	nt	nt	nt	nt
COc1ccccc1-c1nnc(NC(=O)c2ccc3c(c2)OCO3)s1	i	i	i	i	55	i	i	i
Cc1nn(Cc2c(Cl)cccc2Cl)c(C)c1NC(=O)c1cn(-c2ccccc2)nc1-c1ccccc1	i	i	i	i	68	i	i	i
O=c1c2c3c(sc2[nH]c(=S)n1Cc1ccco1)CCC3	43	i	i	i	83	i	i	i
Cc1ccc(NC(=O)CSc2ncccc2C(=O)Oc2cccc([N+](=O)[O-])c2)cc1Cl	i	i	i	i	53.0	i	i	i
Cc1cc(C)cc(OCC(=O)NNC(=O)CC(C)c2ccccc2)c1 (stereo not drawn)	i	i	i	nt	i	nt	nt	nt
O=C(NCc1cc(C(F)(F)F)ccc1Cl)c1cccc2c1C(=O)c1ccc(N3CCOCC3)cc1S2(=O)=O	i	i	i	i	62	i	i	i
CN1CCN(C(=O)/C=C/c2ccc([N+](=O)[O-])o2)CC1	i	i	i	nt	i	i	nt	nt
C[C@@H]1CN([C@@H](C)CO)C(=O)CCCn2nncc2CO[C@H]1CN(C)Cc1ccc2cccnc2c1	i	i	i	nt	i	nt	nt	nt
O=C(N[C@H]1CC[C@H](CCNC(=O)C2CC2)O[C@@H]1CO)c1ccccn1	i	i	nt	nt	nt	nt	nt	nt
CCCN(CC1CC1)c1nc(N)c2c(N)nc(OC)cc2c1C#N	i	i	i	i	52	i	i	i
